aDG glyco act: alpha-DG glycosylation activation | Pro5-aDG cells, alpha-DG glycosylation AlphaScreen (IIH6); 0% Pro5, 100% B10-LARGE cell signal | activation, % at 10 µM | 360,000 compounds, 0.22% hits;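 active = activation of at least 8% versus controls, or a plate z-score of at least 8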;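 also: Pro5 are CHO cells carrying HIG-tagged alpha-DG that lacks glycosylation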
NR2E3 ag-1: human photoreceptor-specific nuclear receptor agonism. Q9Y5X4. CHO-S Gal4-NCOR/VP16-NR2E3 two-hybrid, luciferase. inhibition of corepressor binding, % at 3.98 µM. 360,000 compounds, 0.35% hits;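 active = inhibition above the mean of all tested compounds plus 3 SD, cut at about 70% in these data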;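 also: higher means lower luciferase signal from less NR2E3 corepressor binding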
Target sequence (Q9Y5X4 whole entry, looked up, the tested form may be a part): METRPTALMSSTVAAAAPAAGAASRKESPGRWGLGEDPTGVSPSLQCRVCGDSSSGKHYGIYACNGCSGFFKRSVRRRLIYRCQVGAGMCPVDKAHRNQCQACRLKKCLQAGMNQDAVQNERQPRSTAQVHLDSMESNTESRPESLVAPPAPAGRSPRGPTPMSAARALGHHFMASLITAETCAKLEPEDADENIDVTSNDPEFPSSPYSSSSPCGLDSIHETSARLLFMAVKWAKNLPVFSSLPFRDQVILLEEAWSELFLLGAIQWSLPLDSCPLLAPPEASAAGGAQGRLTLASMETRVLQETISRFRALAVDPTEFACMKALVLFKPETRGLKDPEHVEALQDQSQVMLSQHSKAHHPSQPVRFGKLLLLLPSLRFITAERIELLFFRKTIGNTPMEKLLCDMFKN
Jurkat NFkB inh: inhibitors of the PMA/ionomycin-induced NF-kB reporter in Jurkat cells; inhibition, % at 4 µM; 330,000 compounds, 0.53% hits; PMA/ionomycin-induced NF-kB luciferase reporter, luminescence; in the data active = inhibition above about 50%
NR2E3 ag-2: NR2E3 (human) agonism; Q9Y5X4; GST-NR2E3/biotin-RetCOR TR-FRET, 1536-well; inhibition of corepressor binding, % at 4.78 µM; 320,000 compounds, 0.12% hits;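 active = percent inhibition above the cutoff of mean plus 3 SD of all tested compounds, set per screening campaign, cut at about 20% in these data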
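Material: NR2E3–RetCOR corepressor complex / Incubation: Compound–protein incubation for 5 h at 4 °C / Dosing: compound at 4.8 µM, single dose / Detection: time-resolved FRET / Benchmarks: high control biotin, low control 0.6% DMSO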
697 NFkB inh: lowers PMA/ionomycin-induced NF-kB signal in 697 B cells. AID 435022. 697 B-cell NF-kB luciferase reporter, 16 h. 330,000 compounds, 0.33% hits. inhibition, % at 4 µM; in the data active = inhibition above about 35%
MPTP block: permeability transition pore inhibition; isolated mouse mitochondria, Ca2+ swelling absorbance, 30 min; inhibition, % at 10 µM; 360,000 compounds, 1.4% hits;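 active = inhibition of 50% or more, scaled per plate between neutral and stimulator controls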
MPTP counter: Rhodamine 123 counter-screen of mitochondrial pore hits. inhibition, % at 10 µM. 5,000 compounds, 78% hits. shares compounds with MPTP block. isolated mitochondria, membrane potential, Rhodamine 123 fluorescence. AID 624504; in the data active = inhibition above about 22%
MPTP abs DR: dose response confirmation of mitochondrial permeability transition pore inhibitors | shares compounds with MPTP block | isolated mitochondria swelling, absorbance | IC50, µM | 780 compounds, 58% hits | AID 651561; in the data active = IC50 below about 20 µM
MPTP counter DR: MPTP inhibitor counter-screen activity, dose response | shares compounds with MPTP block | isolated mitochondria counterscreen, fluorescence read-out | AID 651564 | 780 compounds, 49% hits | IC50, µM; in the data active = IC50 below about 80 µM
Numbers stand for hits; 0 = inactive; - = no result shown. An excerpt weighted towards active compounds, which were near 2.4% of everything screened.

SMILES	aDG glyco act	NR2E3 ag-1	Jurkat NFkB inh	NR2E3 ag-2	697 NFkB inh	MPTP block	MPTP counter	others
O=S(=O)(Nc1nc2ccccc2nc1Nc1ccc(N2CCOCC2)cc1)c1cc(Cl)ccc1Cl	0	0	0	0	0	86	77
CCC1=NN(C(=O)c2cccc(Br)c2)C(O)(c2ccc(Br)cc2)C1 (stereo unspecified)	0	0	0	0	0	83.5	89.5
Cc1ccc(-c2noc(C3CCN(S(=O)(=O)c4ccc5c(c4)OCCO5)CC3)n2)o1	0	0	0	0	0	52	64
COc1cc(OC)cc(C(=O)NCc2ccc(-n3cccc3)cc2)c1	0	0	0	0	0	0	-
COc1ccccc1NC(=S)NCCSc1ccc(Cl)cc1	0	0	0	0	0	0	-
O=C(CNc1cc(S(=O)(=O)N2CCCC2)ccc1OCC(F)(F)F)Nc1cccc(C(F)(F)F)c1	0	0	0	0	0	51	48
CCCCNCCOCCOc1ccc(C)cc1Br	0	0	0	0	0	61.3	0	MPTP abs DR=0;MPTP counter DR=0
O=[N+]([O-])c1ccc(O)c(C(C#Cc2ccccc2)N2CCOCC2)c1 (stereo unspecified)	0	0	0	0	0	68	87
Cc1ccc2[nH]c3c(NCc4ccco4)ncnc3c2c1	4.7	0	0	0	0	60	85
O=[N+]([O-])c1ccc(OCC(O)CNCCNc2nccc(C(F)(F)F)n2)cc1 (stereo unspecified)	0	0	0	0	0	0	-
COCCNC(=O)C1(C)Cc2c(-c3cccc(NC(C)=O)c3)ccnc2O1 (stereo unspecified)	0	0	-	-	-	0	-
COc1cccc(C(C(=O)NCc2ccccc2)N2CCN(CCN3CCOCC3)CC2)c1OC (stereo unspecified)	0	-	-	-	-	0	-
Cc1cccc(C)c1NC(=S)NCCSc1ccc(Cl)cc1	0	0	0	0	0	82	86
CCOC(=O)c1ccc(NC(=S)Nc2ccc3[nH]c(=O)[nH]c3c2)cc1	0	0	0	0	0	74	59
CC1CC(C)CN(Cc2nc(N)nc(Nc3ccc4ccccc4c3)n2)C1 (stereo unspecified)	0	0	0	0	0	63	0	MPTP abs DR=0;MPTP counter DR=0
c1ccc(CC[C@@H]2CC[C@@H](CCc3ccccc3)N2)cc1	0	0	0	0	0	69	0	MPTP abs DR=10;MPTP counter DR=0
COc1ccc(COc2ccccc2C(=O)NCc2ccccc2)cc1F	0	0	0	0	0	96	88
O=C(NCc1ccncc1)C(=O)N/N=C/c1ccc(OCc2ccccc2)cc1	0	0	0	0	0	0	-
CC(=O)OC(C)CS(=O)(=O)c1ccccc1 (stereo unspecified)	0	0	0	0	0	0	-
COc1cc(/C=N/NC(=O)c2ccccc2)ccc1O	0	0	0	0	0	0	-
CCCCn1c(NC(=O)c2ccc(Br)o2)c(S(=O)(=O)c2ccccc2)c2nc3ccccc3nc21	0	0	0	0	0	77.9	77.5
COc1cc2[nH]c3c(N4CCN(c5ccccn5)CC4)ncnc3c2cc1OC	0	0	0	0	0	0	-
CCOC(=O)C1=CCN(S(=O)(=O)c2ccc(C)cc2)C1c1cccc(C)c1 (stereo unspecified)	0	0	-	-	-	0	-
CSc1nc2ccc(NS(=O)(=O)c3cccc(Cl)c3Cl)cc2s1	0	0	0	0	0	60	64
c1cc2cc(CNc3nc(NCC4CC4)nc4ccsc34)ccc2o1	0	0	-	-	-	0	-
SMILES	aDG glyco act	NR2E3 ag-1	Jurkat NFkB inh	NR2E3 ag-2	697 NFkB inh	MPTP block	MPTP counter	others
CN(Cc1cc(Cl)cc(Cl)c1O)Cc1c(O)ccc2ccccc12	0	0	-	-	-	89	85
Cc1ccc(-c2noc(CCC(=O)NCC3CCN(Cc4cccc(C)c4)CC3)n2)cc1	0	0	0	0	0	66.7	0	MPTP abs DR=8.81;MPTP counter DR=23.7
COc1cc(C(=O)OCC(=O)N2c3ccccc3NC(=O)C2(C)C)ccc1OCC(C)C	0	0	0	0	0	0	-
Cc1ccccc1C(=O)N1CCN(c2ccc(NC(=O)c3cccnc3)cc2)CC1	0	0	0	0	0	0	-
COc1ccccc1NS(=O)(=O)c1ccc(N/N=C(\C)C(C)C)c([N+](=O)[O-])c1	0	-	0	0	0	76	55
O=C(Nc1ccccc1)Nc1ccccc1NS(=O)(=O)c1cccs1	0	0	0	0	0	61	65
CCCN1CCc2c(sc(NC(=O)c3ccc(S(=O)(=O)N4CCCC4)cc3)c2C(N)=O)C1	0	0	0	0	0	0	-
COc1cccc(-c2cnc(C(O)c3ccc(C)cc3C)[nH]2)c1 (stereo unspecified)	0	0	-	-	-	0	-
COc1ccc(-c2cc3c(=O)n(CC(=O)NCCCN4CCC(Cc5ccccc5)CC4)ncn3n2)cc1	0	0	0	0	0	85.3	0
COc1ccc(C2NC(=O)NC(C)=C2C(=O)OCC2CCCCC2)cc1OC (stereo unspecified)	0	0	0	0	0	0	-
O=C(Nc1ccc(F)cc1F)Nc1csc2ccccc12	0	0	0	0	0	83	85
CC(C)Sc1cc(N2CCOCC2)nc(-c2ccccc2)n1	0	0	0	0	0	50	0	MPTP abs DR=0;MPTP counter DR=77
COc1cc(Cl)cc2c1Sc1ccccc1/C2=C/CCN(C)C	0	0	0	0	0	82	0
CCOC(=O)c1c(C)[nH]c(C)c1C(=O)COC(=O)COc1ccc(Cl)c(C)c1	0	0	0	-	0	0	-
FC(F)(F)c1cnc(N2CCN(C(=S)NCc3ccccc3)CC2)c(Cl)c1	0	0	0	0	0	54	51
CCC(C(=O)OCC(=O)Nc1ccc(SC(F)F)cc1)c1ccccc1 (stereo unspecified)	0	0	-	-	-	77.7	87.6
CN(CCc1ccccn1)C(=O)c1cccnc1Oc1ccccc1	0	0	0	0	0	0	-
COCCN(CCOC)C(=S)Nc1cc(S(=O)(=O)N(C)C)ccc1C	0	0	0	0	0	0	-
Cc1ccc(Nc2nc(NCCCN3CCOCC3)nc(N)c2[N+](=O)[O-])cc1C	0	0	0	0	0	66.6	0	MPTP abs DR=0;MPTP counter DR=0
Cc1ccc(NC(=O)C(=O)NCc2ccc(/C=C(/C#N)C(=O)NCc3cccnc3)o2)cc1C	0	0	0	0	0	60	76
CCOc1ccc(NC(=O)Nc2ccc3nsnc3c2)cc1	0	0	0	0	0	91.3	89.4
CCC(C)NC(=O)CSc1nnc(-c2ccc(OC)c(OC)c2)c(-c2ccc(OC)c(OC)c2)n1 (stereo unspecified)	0	0	0	0	0	0	-

From PubChem
